From ChEMBL document CHEMBL1955825, “1,3-Phenylene bis(ketoacid) derivatives as inhibitors of Escherichia coli dihydrodipicolinate synthase” (Bioorg Med Chem, 2012)

Columns and labels:
Escherichia coli [1] = assay: Inhibition of Escherichia coli DHDPS-catalyzed condensation of pyruvate and aspartate semi-aldehyde at 5 mM measured after 1 min by UV-spectrophotometric analysis
How it was run: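 E. coli DHDPS in 200 mM HEPES pH 8.0 was pre-incubated 1 min with inhibitor (from 100% DMSO; final 5 mM), with a DMSO-only control. Activity was then read by the coupled DHDPR assay, following NADPH oxidation at 340 nm at 30 °C. The result is % inhibition relative to the control.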

[2] = (§1) Inhibition of Escherichia coli DHDPS-catalyzed condensation of pyruvate and aspartate semi-aldehyde by UV-spectrophotometric analysis; conditions: read-out: Ki(app)
How it was run: (§2)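 Time-dependent assay: DHDPS in HEPES pH 8.0 (raised to 500 mM for the acidic inhibitor) was pre-incubated with inhibitor at 0.5–25 mM. Aliquots were serially diluted before adding to substrates, and residual rate was measured by DHDPR/NADPH coupling at 340 nm at 30 °C. Decay curves of v_t/v_0 were fitted per Copeland. Ki app came from a y-intercept isotherm midpoint, and Ki* app from k_obs versus [I].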

Escherichia coli [3] = assay: as §1; conditions: TDE = time-dependent effect; how it was run: as §2
Escherichia coli [4] = assay: Inhibition of Escherichia coli DHDPS-catalyzed condensation of pyruvate and aspartate semi-aldehyde at 50 mM after 60 mins by UV-spectrophotometric analysis

Compound | inhibition (Escherichia coli [1]) | inhibition (Escherichia coli [3]) | inhibition (Escherichia coli [4]) | Ki [2]
COC(=O)C(=O)c1cccc(C(=O)C(=O)OC)c1O | 10% | tde |  | 40 µM
COC(=O)/C(=N\O)c1cccc(/C(=N/O)C(=O)OC)c1 | 15% |  |  | 330 µM

More lines, main results first:

inhibition (Escherichia coli [1]) | inhibition (Escherichia coli [3]) | inhibition (Escherichia coli [4]) | Compound | Ki [2]
10% | tde |  | O=C(O)C(=O)c1cccc(C(=O)C(=O)O)c1O | 290 µM
23% |  | 34% | O=C(O)/C(=N\O)c1cccc(/C(=N/O)C(=O)O)c1 | 
49% |  |  | O=C(O)C(=O)c1cccc(C(=O)C(=O)O)c1 | 2960 µM
2% |  |  | COC(=O)C(=O)c1cccc(C(=O)C(=O)OC)c1 | 
